# Key:
# HeLa = test: Cytotoxicity against human HeLa cells after 72 hrs by methylene blue staining; format: functional
# Outline: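 HeLa cells were cultured at 37 °C in RPMI 1640 with ultraglutamine, gentamicin and 10% heat-inactivated FBS, then pre-incubated 48 h without compound. Compound dilutions went onto the subconfluent monolayers, followed by 72 h at 37 °C, humidified, 5% CO2. Cells were fixed with glutaraldehyde, stained 15 min with 0.05% methylene blue and eluted with 0.33 N HCl, with OD read at 660 nm. CC50 was taken at 50% of untreated control, with 4 parallels per concentration.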
# [1] = Antiproliferative activity against HUVEC after 72 hrs by resazurin dye reduction assay; format: cell-based; conditions: human, HUVEC cells
# K562 = test: Antiproliferative activity against human K562 cells after 72 hrs by resazurin dye reduction assay; format: functional; conditions: K562, 72 h
# Outline: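 K-562 cells grown at 37 °C in RPMI 1640 with ultraglutamine, gentamicin and 10% heat-inactivated FBS. About 10,000 cells seeded per well in 0.1 mL medium. Compounds were dissolved in DMSO, diluted in DMEM and incubated with cells for 72 h at 37 °C, humidified, 5% CO2. Viable cells were read by CellTiter-Blue resazurin fluorescence. GI50 was taken where the dose-response curve crosses 50% of untreated control, with 4 parallels per concentration.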
# [2] = Octanol-water partition coefficient, log P by RP-HPLC method; format: physicochemical
# Albumin = Albumin (Homo sapiens, UniProt P02768); test: Binding affinity to HSA after 30 mins assessed as quenching of intrinsic HSA fluorescence emission by spectrofluorimetric assay; format: ADME
# Chain of Albumin (P02768 whole entry): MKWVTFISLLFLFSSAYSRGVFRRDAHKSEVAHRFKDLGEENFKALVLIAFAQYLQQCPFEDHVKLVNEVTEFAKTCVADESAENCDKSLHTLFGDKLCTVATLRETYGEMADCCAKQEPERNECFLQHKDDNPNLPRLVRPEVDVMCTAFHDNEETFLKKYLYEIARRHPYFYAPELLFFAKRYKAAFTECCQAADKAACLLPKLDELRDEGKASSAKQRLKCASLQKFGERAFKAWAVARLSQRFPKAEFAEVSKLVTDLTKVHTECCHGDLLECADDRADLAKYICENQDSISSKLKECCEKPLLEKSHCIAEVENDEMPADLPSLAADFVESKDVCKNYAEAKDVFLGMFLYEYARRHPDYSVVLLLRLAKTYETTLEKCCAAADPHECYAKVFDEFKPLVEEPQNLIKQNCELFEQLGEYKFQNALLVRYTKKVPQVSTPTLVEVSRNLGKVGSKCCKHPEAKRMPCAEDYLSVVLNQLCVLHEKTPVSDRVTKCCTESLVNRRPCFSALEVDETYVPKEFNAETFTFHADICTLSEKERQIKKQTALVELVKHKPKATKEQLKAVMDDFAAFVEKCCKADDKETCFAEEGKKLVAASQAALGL
# Outline: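 Intrinsic tryptophan fluorescence of HSA at 2 µM final in PBS pH 7.4. Compound stocks were made in DMSO and titrated at increasing concentrations, with 30 min incubation at ambient temperature. Kd came from a quadratic binding equation fitted by nonlinear least squares (Marquardt).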
smiles,measurement,setting,value
O=C1C(N2CCCCC2)=NN(c2ccc(Cl)cc2)CN1c1ccccc1Cl,CC50,HeLa,> 50 µg/mL
same,GI50 at 72 h,[1],> 50 µg/mL
same,GI50,K562,> 50 µg/mL
same,logP,[2],5
CN(C)C1=NN(c2ccccc2)CN(c2ccccc2Cl)C1=O,CC50,HeLa,39.5 µg/mL
same,GI50 at 72 h,[1],34.5 µg/mL
same,GI50,K562,5.8 µg/mL
same,logP,[2],3.6
same,Kd,Albumin,7.96 µM
CN(C)C1=NN(c2ccc(Cl)cc2)CN(c2ccccc2Cl)C1=O,CC50,HeLa,39.4 µg/mL
same,GI50 at 72 h,[1],16.1 µg/mL
same,GI50,K562,11 µg/mL
same,logP,[2],4.2
same,Kd,Albumin,10.2 µM
O=C1C(N2CCCC2)=NN(c2ccccc2)CN1c1ccccc1Cl,CC50,HeLa,44.3 µg/mL
same,GI50 at 72 h,[1],40.9 µg/mL
same,GI50,K562,5.2 µg/mL
same,logP,[2],4
same,Kd,Albumin,2.46 µM
O=C1C(N2CCCCC2)=NN(c2ccccc2)CN1c1ccccc1Cl,CC50,HeLa,26 µg/mL
same,GI50 at 72 h,[1],24.7 µg/mL
same,GI50,K562,42 µg/mL
same,logP,[2],4.6
O=C1C(N2CCOCC2)=NN(c2ccc(Cl)cc2)CN1c1ccccc1Cl,CC50,HeLa,> 50 µg/mL
same,GI50 at 72 h,[1],45.6 µg/mL
same,GI50,K562,> 50 µg/mL
same,logP,[2],4
O=C1C(N2CCOCC2)=NN(c2ccccc2)CN1c1ccccc1Cl,CC50,HeLa,> 50 µg/mL
same,GI50 at 72 h,[1],> 50 µg/mL
same,GI50,K562,> 50 µg/mL
same,logP,[2],3.5
O=C1C(N2CCCC2)=NN(c2ccc(Cl)cc2)CN1c1ccccc1Cl,CC50,HeLa,> 50 µg/mL
same,GI50 at 72 h,[1],18.9 µg/mL
same,GI50,K562,8.6 µg/mL
same,logP,[2],4.6
same,Kd,Albumin,2.77 µM
COc1cccc2c1C(=O)c1c(O)c3c(c(O)c1C2=O)C[C@@](O)(C(=O)CO)C[C@@H]3O[C@H]1C[C@H](N)[C@H](O)[C@H](C)O1 [DOXORUBICIN],CC50,HeLa,2 µg/mL
same,GI50 at 72 h,[1],0.1 µg/mL
same,GI50,K562,1 µg/mL
same,logP,[2],0.71
Cc1ccc(NC(=O)c2ccc(CN3CCN(C)CC3)cc2)cc1Nc1nccc(-c2cccnc2)n1 [IMATINIB],GI50 at 72 h,[1],10.9 µg/mL
same,GI50,K562,0.1 µg/mL

# — ChEMBL document CHEMBL1157585, “Synthesis and characterization of novel 1,2,4-triazine derivatives with antiproliferative activity” (Bioorg Med Chem, 2010)
